Compound activity deposited in PubChem BioAssay by several laboratories.
bCat nuc transl – alters nuclear translocation of beta-catenin in HeLa cells | AID 1665 | hit rate 0.3% among 190,000 | immunofluorescence imaging | nuclear translocation activity, % at 5 µM;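 active = nuclear translocation activity above 50% at 5 µM, with a well cell count of 50 or more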;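 note: per-cell ratio of nuclear to cytoplasmic median beta-catenin stain intensity; plate controls were DMSO negative control for no effect and GSK-3 inhibitor IX positive control for full effect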
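Signal – beta-catenin immunofluorescence imaging with DAPI · Test system – human HeLa cell line · Dosing – 5 µM primary single dose, 0.1% DMSO, 0.02–20 µM confirmation series · Measure – % activation, nuclear-to-cytoplasmic median beta-catenin signal ratio per cell · Incubation – 24 h compound exposure at 37°C, 5% CO2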
MT stabilizer – microtubule stabilization, imaging screen. HeLa tubulin immunostaining HCS, 24 h; share of cells brighter than vehicle mean+2SD. hit rate 0.83% among 200,000. % tubulin-high responders, % at 10 µM. AID 2205;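 active = plate Z-score above 3 for both tubulin-high and condensed-nucleus cell shares, with cell loss under 80%, at 10 µM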;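 note: anti alpha tubulin signal scored within the nucleus-defined area of each cell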
Pf gamet viab – kills late stage P. falciparum gametocytes; P. falciparum stage V gametocytes, ATP luminescence, 24 h; inhibition, % at 10.9 µM; hit rate 0.065% among 150,000;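 active = inhibition above the mean plus 3 SD of compounds within the control limits, set per campaign, cut at about 38% in these data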;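 note: 0% = DMSO wells and 100% = medium only without gametocytes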
WT yeast gro inh – growth inhibition of WT yeast, mitochondrial fusion screen; mitochondrial fusion phenotypic screen, WT strain; inhibition, % at 10 µM; hit rate 2.1% among 190,000; AID 1362; in the data active = inhibition above about 58%; tested in S. cerevisiae
Cl transport mod – modulates chloride dependent transport by human KCC2; Q9H2X9; KCC2 cells, thallium flux FluoZin-2 fluorescence; B-score of Tl+ flux slope (higher = more flux/activation; lower = inhibition) at 10 µM; hit rate 2.2% among 190,000; AID 1456;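 active = thallium flux slope and its plate-corrected score both differing from the plate sample mean at a set confidence after two filtering rounds, in either direction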;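 note: slope of fluorescence scaled to starting intensity during 10 to 20 s after thallium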
Target sequence (Q9H2X9 whole entry, looked up): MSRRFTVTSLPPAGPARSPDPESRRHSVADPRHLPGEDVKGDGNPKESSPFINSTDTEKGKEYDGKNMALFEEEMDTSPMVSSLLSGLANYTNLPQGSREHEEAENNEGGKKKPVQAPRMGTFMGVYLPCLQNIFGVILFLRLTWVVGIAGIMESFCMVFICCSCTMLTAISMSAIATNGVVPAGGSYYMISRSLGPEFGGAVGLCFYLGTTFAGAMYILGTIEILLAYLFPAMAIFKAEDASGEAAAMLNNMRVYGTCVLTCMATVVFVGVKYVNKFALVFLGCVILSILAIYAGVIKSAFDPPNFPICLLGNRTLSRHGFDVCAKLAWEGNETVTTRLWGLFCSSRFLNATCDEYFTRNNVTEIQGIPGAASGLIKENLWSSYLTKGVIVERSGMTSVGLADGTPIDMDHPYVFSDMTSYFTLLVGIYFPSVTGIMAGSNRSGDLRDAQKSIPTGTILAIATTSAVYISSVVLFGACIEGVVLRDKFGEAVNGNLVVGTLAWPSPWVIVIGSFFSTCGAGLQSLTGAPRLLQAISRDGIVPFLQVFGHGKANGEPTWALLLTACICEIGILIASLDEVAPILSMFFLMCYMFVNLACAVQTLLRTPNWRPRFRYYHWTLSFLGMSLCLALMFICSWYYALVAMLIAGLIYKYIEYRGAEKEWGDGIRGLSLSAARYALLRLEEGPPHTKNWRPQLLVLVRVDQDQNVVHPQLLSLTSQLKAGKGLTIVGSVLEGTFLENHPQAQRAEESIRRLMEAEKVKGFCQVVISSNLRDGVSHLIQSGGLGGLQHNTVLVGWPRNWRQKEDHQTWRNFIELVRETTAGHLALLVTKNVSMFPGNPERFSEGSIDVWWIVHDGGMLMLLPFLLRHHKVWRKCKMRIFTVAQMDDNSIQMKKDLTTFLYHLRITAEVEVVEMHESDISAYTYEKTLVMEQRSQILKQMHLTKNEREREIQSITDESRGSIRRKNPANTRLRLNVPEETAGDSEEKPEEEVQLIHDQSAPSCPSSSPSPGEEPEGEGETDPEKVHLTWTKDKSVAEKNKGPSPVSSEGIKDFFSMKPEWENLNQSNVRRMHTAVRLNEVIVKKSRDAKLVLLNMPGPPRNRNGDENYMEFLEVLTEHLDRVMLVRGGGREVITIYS
* = called active by the depositor. Most compounds without a hit are left out; they make up all but 4% or so of the library.

For CC1CCN(c2ncnc3c2cnn3Cc2ccc(Cl)cc2)CC1 the results were bCat nuc transl -4.4, MT stabilizer 4.4 and WT yeast gro inh 63.1*.
Cc1ccc(C(=O)NCc2ccc(N3CCN(C(=O)OC(C)(C)C)CC3)cc2)cc1 was read as bCat nuc transl 0.1, MT stabilizer 2.0, Pf gamet viab -4.2, WT yeast gro inh 60.6* and Cl transport mod 0.784.
Screening COc1ccccc1C1CC(c2ccc(Br)cc2)=NN1C(=O)c1cccnc1 (stereo not given) returned bCat nuc transl 83.1*, MT stabilizer 14.9*, Pf gamet viab -3.8, WT yeast gro inh 33.6 and Cl transport mod -0.824.
`Clc1cccc(Nc2ncnc3ccc(Br)cc23)c1` gave bCat nuc transl -1.7, MT stabilizer 1.8 and WT yeast gro inh 72.8*.
CCCC(=O)Nc1nnc(-c2ccc(Cl)s2)o1 was read as MT stabilizer 2.7 and WT yeast gro inh -0.9.
O=C(Nc1cc([N+](=O)[O-])ccc1Cl)C(Sc1ccccc1)c1ccccc1 (stereo not given) was read as bCat nuc transl -1.4, MT stabilizer 3.9, Pf gamet viab -2.4, WT yeast gro inh 22.6 and Cl transport mod -0.204.
`O=C(COc1ccc(Cl)cc1Cl)NC(=S)N1CCCc2ccccc21` gave bCat nuc transl -0.8, MT stabilizer 2.4, WT yeast gro inh -2.6 and Cl transport mod 20.7*.
Screening CC(OCC(O)CN(C)Cc1nc2ccccc2c(=O)[nH]1)c1ccc(Cl)cc1 (stereo not given) returned bCat nuc transl -3.9, MT stabilizer 2.6, Pf gamet viab -8.9, WT yeast gro inh -0.5 and Cl transport mod 0.064.
For O=C(Cn1nnc2ccccc2c1=O)N[C@H](C(=O)O)c1ccccc1 the results were bCat nuc transl 0.0, Pf gamet viab 6.9 and Cl transport mod 0.803.
Cc1ccc(C2(C)CC(C)(C)N(C(=O)CSc3nnc(C)s3)c3ccccc32)cc1 (stereo not given) was read as bCat nuc transl 0.9, MT stabilizer 3.1, Pf gamet viab -13.6, WT yeast gro inh 59.2* and Cl transport mod -0.662.
For c1ccc(CCNc2ccnc3cc4ccccc4cc23)cc1 the results were bCat nuc transl 2.2, MT stabilizer 30.9*, Pf gamet viab 10.2, WT yeast gro inh 63.4 and Cl transport mod -0.659.
`CCN(c1ccccc1)S(=O)(=O)c1ccc(Cl)c(NC(=O)CN2C(=O)NC3(CCCC3)C2=O)c1` gave bCat nuc transl 0.3, Pf gamet viab 14.8 and Cl transport mod -0.206.
For O=C(N/N=C/c1ccc(Cl)cc1Cl)c1n[nH]c2c1CCCC2 the results were bCat nuc transl 19.8, MT stabilizer 21.5*, WT yeast gro inh 9.7 and Cl transport mod 0.00354.
Cc1ccccc1C(=O)NNC(=O)C(=O)Nc1cccc(Cl)c1C was read as bCat nuc transl -1.0, MT stabilizer 1.4, WT yeast gro inh -21.1 and Cl transport mod 45.5*.
For CC(C)(C)n1nnnc1C(c1cccnc1)N(Cc1ccccc1)Cc1cccs1 (stereo not given) the results were bCat nuc transl -2.3, MT stabilizer 2.8, WT yeast gro inh 81.4* and Cl transport mod -1.29.
O=C(NC1CCCCC1)C(c1cccnc1)N(C(=O)CCl)c1cccc(Cl)c1 (stereo not given) was read as bCat nuc transl 25.1, MT stabilizer 13.6*, Pf gamet viab 7.8, WT yeast gro inh -7.5 and Cl transport mod -0.152.
CC(C(=O)N1CCc2ccccc21)N1CCc2ccccc2C1 (stereo not given) was read as bCat nuc transl 1.8, MT stabilizer 2.3, WT yeast gro inh -17.9 and Cl transport mod -0.017.
`O=C(Nc1nc(-c2cccs2)c(-c2cccs2)s1)C1CCCC1` gave bCat nuc transl 0.3, MT stabilizer 3.5, Pf gamet viab 1.9, WT yeast gro inh 71.8* and Cl transport mod 0.0587.
Cc1ccc(N=Nc2c(N)[nH]n3c(=O)cc(-c4ccccc4)nc23)cc1 was read as bCat nuc transl -0.5, MT stabilizer 3.4, Pf gamet viab 8.9, WT yeast gro inh 60.3* and Cl transport mod -0.155.
For CCN1C(=O)/C(=C/c2ccc(C)s2)SC1=Nc1ccc(OC)cc1 the results were bCat nuc transl 4.6, MT stabilizer 33.0*, WT yeast gro inh 17.2 and Cl transport mod -1.44.
For Nc1ccccc1C(=O)NCCCN1CCN(c2cccc(Cl)c2)CC1 the results were Pf gamet viab 10.1.
For COc1cc(/C=C2\SC(=S)NC2=O)ccc1OS(=O)(=O)c1ccccc1 the results were bCat nuc transl -2.5, MT stabilizer 1.7, WT yeast gro inh 79.2* and Cl transport mod 80.2*.
For CCC/C(=N/NC(=O)c1ccccc1Cl)c1ccccc1 the results were bCat nuc transl 0.7, MT stabilizer 4.0, Pf gamet viab 9.3, WT yeast gro inh -16.0 and Cl transport mod -0.269.
Screening O=C1CC(/C=C/c2ccccn2)=Nc2ccccc2N1 returned bCat nuc transl -0.2, MT stabilizer 7.4*, Pf gamet viab 5.9, WT yeast gro inh -11.2 and Cl transport mod -0.456.
Cc1cccc(-c2nsc(SCC(=O)NCC3CCCO3)n2)c1 (stereo not given) was read as bCat nuc transl 1.7, MT stabilizer 2.0, Pf gamet viab -14.5, WT yeast gro inh -15.8 and Cl transport mod -0.365.
CCN(CCO)Cc1cc(=O)oc2cc3c(cc12)CCC3 was read as bCat nuc transl -0.5, MT stabilizer 2.9, Pf gamet viab -19.1, WT yeast gro inh 1.6 and Cl transport mod -0.397.
Screening C1CCN=C(Nc2nc3c(s2)CCCC3)CC1 returned bCat nuc transl -2.0, MT stabilizer 3.2, Pf gamet viab -6.2, WT yeast gro inh 61.8* and Cl transport mod 0.219.
For COC(=O)c1c(NC(=S)Nc2ccc(C(=O)N3CCOCC3)cc2)sc2c1CCC2 the results were bCat nuc transl -0.1, MT stabilizer 1.2, WT yeast gro inh -15.2 and Cl transport mod -0.149.
Screening O=C(CSc1ncnc2sc(-c3ccccc3)cc12)NC1CCS(=O)(=O)C1 (stereo not given) returned bCat nuc transl 3.4, MT stabilizer 1.7, Pf gamet viab -17.0, WT yeast gro inh -10.2 and Cl transport mod 1.89.
Screening Cc1ccc(C)c(NC(=S)NNC(=O)c2cc3c(s2)CCC(C)C3)c1 (stereo not given) returned bCat nuc transl 0.0, MT stabilizer 3.3, Pf gamet viab -9.6, WT yeast gro inh 4.1 and Cl transport mod 28.4*.
`Cc1ccc(-c2cc(-c3ccccc3[N+](=O)[O-])[nH]n2)c(O)c1` gave bCat nuc transl 5.6, MT stabilizer 2.8, WT yeast gro inh 30.7 and Cl transport mod -1.57.
`Cc1onc(-c2c(Cl)cccc2Cl)c1CO/N=C(\C#N)c1c(Cl)cccc1Cl` gave bCat nuc transl 5.6, Pf gamet viab 10.4 and Cl transport mod -0.499.
`COc1ccc(CCNC(=S)Nc2cc(C)ccc2C)cc1` gave MT stabilizer 1.9, Pf gamet viab -22.8 and WT yeast gro inh 63.3*.
Screening Cc1cc(Cl)ccc1N(CC(=O)N=Nc1c(O)[nH]c2ccccc12)S(C)(=O)=O returned bCat nuc transl -2.1, MT stabilizer 1.1, Pf gamet viab 3.3 and WT yeast gro inh 11.4.
O=C(Nc1ncc(Cc2cccc(Cl)c2)s1)c1cccs1 was read as bCat nuc transl 0.0, MT stabilizer 3.4, Pf gamet viab 13.9, WT yeast gro inh 80.6* and Cl transport mod -0.654.
